Assay results taken from the array DNA melting data of Ke et al. (doi:10.1101/2024.01.08.574731).

Tests used:
[1] = folding enthalpy; higher = less favourable; fluorescence melt of hairpins on a sequencing array, two-state fit; settings: sodium 0.088 M
Outline: (§1)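 Folding enthalpy and melting temperature come from bootstrapped two-state fits to Cy3 fluorescence of library hairpins carrying annealed Cy3 and quencher oligos on a sequenced MiSeq flow cell. Imaging was done in 50 mM Na-HEPES pH 8.0, 25 mM NaCl, stepping by 2.5 °C up to 60 °C, and signals were normalised to pre-quench Cy3 and to control constructs. Results of four replicates were combined by inverse variance, and fitted temperatures were raised by 9.35 °C to match UV melts.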

[2] = melting temperature; fluorescence melt of hairpins on a sequencing array, two-state fit, raised by 9.35 °C to match UV melts; settings: sodium 0.088 M
Outline: as §1

Row | Sequence | folding enthalpy [1] [kcal/mol] | Tm [2] [°C]
1 | GCACCGCGAAAGCCGCGC ((.(.((....)).).)) | -16.8 | 41.4
2 | GCACCGCGAAAGCTCTGC (((..((....))..))) | -10.9 | 27.4
3 | GCACCGCGAAAGCTGCGC ((.(.((....)).).)) | -24.4 | 47.4
4 | GCACCGGGAAACCGGTAC (.(((((....))))).) | -14.8 | 41
5 | GCACCTCGAAAGAGATGC (((.(((....))).))) | -40.3 | 50.6
6 | GCACCTCGAAAGAGCTGC (((.(((....))).))) | -25.5 | 42.2
7 | GCACCTGGAAACAAGTGC ((((.((....)).)))) | -27.4 | 41.1
8 | GCACCTGGAAACAGATGC (((.(((....))).))) | -28.4 | 44
9 | GCACCTGGAAACAGGCGC ((.((((....)))).)) | -46.8 | 53.5
10 | GCACGCGAAAGCGAGTGC ((((((....)))..))) | -21.1 | 59.5
11 | GCACGCGAAAGCGGATGC ((((((....)))..))) | -15 | 54.9
12 | GCACGCGAAAGCGGCTGC ((((((....)))..))) | -14.7 | 65.4
13 | GCACGCGAAAGCGTATGC ((((((....)))..))) | -13.3 | 50.9
14 | GCACGGACGAAAGTCTGC (((..(((....)))))) | -12.9 | 42.5
15 | GCACGGCGAAAGCCCAGC ((..(((....)))..)) | -12.2 | 38.4
16 | GCACGGCGAAAGCCTCGC ((..(((....)))..)) | -16.5 | 42
17 | GCACGGCGAAAGCGGCGC ((.(.((....)).).)) | -24.1 | 57
18 | GCACGGCGAAAGCGGGGC ((.(.((....)).).)) | -31.5 | 64.9
19 | GCACGGCGAAAGCGTTGC (((..((....))..))) | -18.5 | 49.3
20 | GCACGTCGAAAGACATGC (((.(((....))).))) | -31.7 | 52.7
21 | GCACGTGGAAACGCGTGC (((((.(....).))))) | -45.1 | 64.6
22 | GCACGTTCGAAAGAATGC (((..(((....)))))) | -16.9 | 29.6
23 | GCACTAGAAATAGTGC ((((((....)))))) | -33.6 | 55.4

Row | Sequence | folding enthalpy [1] [kcal/mol] | Tm [2] [°C]
24 | GCACTAGCGAAAGCTTGC (((..(((....)))))) | -12.6 | 38.6
25 | GCACTAGGAAACCAGTGC (((((.(....).))))) | -34.1 | 48.3
26 | GCACTAGGAAACTGGTGC ((((.((....)).)))) | -34.5 | 52.9
27 | GCACTCGAAAGAGAATGC ((((((....)))..))) | -24.6 | 35.1
28 | GCACTCGAAAGAGCATGC ((((((....)))..))) | -14.4 | 35.2
29 | GCACTCGAAAGAGGCTGC ((((((....)))..))) | -19.6 | 53
30 | GCACTCGAAAGAGTATGC ((((((....)))..))) | -16.2 | 42.1
31 | GCACTCGGAAACAAGTGC (((((.(....).))))) | -29.3 | 46.3
32 | GCACTCGGAAACGAGCGC ((.((((....)))).)) | -38.9 | 55.2
33 | GCACTGACGAAAGTCTGC (((..(((....)))))) | -14.3 | 38.1
34 | GCACTGCCGAAAGGCTGC (((..(((....)))))) | -13.4 | 44.5
35 | GCACTGCGAAAGCAAAGC ((..(((....)))..)) | -13.2 | 37.1
36 | GCACTGCGAAAGCAGAGC ((.((((....)))).)) | -20.7 | 65.9
37 | GCACTGCGAAAGCCCTGC (((..((....))..))) | -12.5 | 28.8
38 | GCACTGCGAAAGCCGCGC ((.(.((....)).).)) | -21 | 45.4
39 | GCACTGGGAAACCAATGC (((.(((....))).))) | -30.1 | 40.3
40 | GCACTGGGAAACCAGCAC (..((((....))))..) | -10.1 | 27.3
41 | GCACTTCGAAAGAAATGC (((.(((....))).))) | -31.3 | 42.3
42 | GCACTTCGAAAGAACTGC (((.(((....))).))) | -22.1 | 34.4
43 | GCACTTGGAAACAAGCGC ((.((((....)))).)) | -45 | 49.5
44 | GCACTTGGAAACAAGTGC (((((((....))))))) | -34.6 | 67.7
45 | GCAGAACCGAAAGGTTGC (((..(((....)))))) | -17.1 | 44.5
46 | GCAGAAGCGAAAGCTTGC (((..(((....)))))) | -16.2 | 47.2

Row | Sequence | folding enthalpy [1] [kcal/mol] | Tm [2] [°C]
47 | GCAGAAGGAAACTCCTGC ((((.((....)).)))) | -20.9 | 40.1
48 | GCAGACGAAAGTCGATGC ((((((....)))..))) | -17.6 | 45.4
49 | GCAGACGGAAACGTCTAC (.(((((....))))).) | -14.1 | 42.7
50 | GCAGAGCCGAAAGGCTGC (((..(((....)))))) | -13.8 | 52.9
51 | GCAGAGCGAAAGCAATGC (((..((....))..))) | -21 | 53.9
52 | GCAGAGCGAAAGCACAGC ((.(.((....)).).)) | -15.6 | 42.9
53 | GCAGAGCGAAAGCGCGGC ((.(.((....)).).)) | -20.9 | 60.1
54 | GCAGAGCGAAAGCTTAGC ((..(((....)))..)) | -17.5 | 41.7
55 | GCAGAGCGAAAGCTTTGC (((.(((....))).))) | -53.2 | 56.1
56 | GCAGAGGCGAAAGCCTGC (((..(((....)))))) | -14.5 | 56.7
57 | GCAGAGGGAAACCCCTGC ((((.((....)).)))) | -33.7 | 49
58 | GCAGATGCGAAAGCATGC (((..(((....)))))) | -13.6 | 47.9
59 | GCAGATGGAAACGTTTGC (((.(.(....).).))) | -12.6 | 28.9
60 | GCAGCACGAAAGTGTTGC (((.(((....))).))) | -37.2 | 60.6
61 | GCAGCAGCGAAAGCTTGC (((..(((....)))))) | -13.6 | 43.5
62 | GCAGCAGGAAACTACTGC ((((.((....)).)))) | -30.5 | 45.5
63 | GCAGCCCCGAAAGGGTGC (((..(((....)))))) | -16.5 | 53.4
64 | GCAGCCCGAAAGGGTGC (((.(((....)))))) | -20.6 | 64.4
65 | GCAGCCGAAAGGCCGTGC ((((((....)))..))) | -13.3 | 41.9
66 | GCAGCCGCGAAAGCGTGC (((..(((....)))))) | -8.84 | 48.4
67 | GCAGCCGGAAACGGTTGC (((.(((....))).))) | -50.1 | 64.8
68 | GCAGCGACGAAAGTCTGC (((..(((....)))))) | -16.1 | 48.3
69 | GCAGCGCGAAAGCATTGC (((..((....))..))) | -14 | 40.9

Row | Sequence | folding enthalpy [1] [kcal/mol] | Tm [2] [°C]
70 | GCAGCGCGAAAGCCATGC (((..((....))..))) | -14.9 | 45.1
71 | GCAGCGCGAAAGCCCAGC ((.(.((....)).).)) | -10.9 | 28.1
72 | GCAGCGCGAAAGCCCTGC ((((.((....)).)))) | -25.9 | 60.1
73 | GCAGCGCGAAAGCGCCGC ((.((((....)))).)) | -15.5 | 67.4
74 | GCAGCGCGAAAGCGGCGC ((..(((....)))..)) | -21.6 | 67.5
75 | GCAGCGCGAAAGCGGGGC ((..(((....)))..)) | -28 | 67.2
76 | GCAGCGCGAAAGCGTGGC ((..(((....)))..)) | -23.1 | 64.2
77 | GCAGCTCCGAAAGGATGC (((..(((....)))))) | -16.2 | 41.5
78 | GCAGCTGCGAAAGCATGC (((..(((....)))))) | -11.6 | 45.1
79 | GCAGCTGGAAACAGCTAC (.(((((....))))).) | -14 | 42.1
80 | GCAGCTTCGAAAGAATGC (((..(((....)))))) | -12.8 | 29.1
81 | GCAGGACGAAAGTCTGC (((.(((....)))))) | -31.7 | 58.4
82 | GCAGGAGAAATCCTGC ((((((....)))))) | -36.1 | 61.1
83 | GCAGGCGAAAGCCCCTGC ((((((....)))..))) | -15.9 | 40.6
84 | GCAGGCGAAAGCCGTTGC ((((((....)))..))) | -12.6 | 53.7
85 | GCAGGCGAAAGCCTCTGC ((((((....)))..))) | -12 | 46.7
86 | GCAGGCGAAAGCCTGTGC ((((((....)))..))) | -14.2 | 68.2
87 | GCAGGGAAACCTGC (((((....))))) | -28.1 | 62.7
88 | GCAGGGCCGAAAGGCTGC (((..(((....)))))) | -14.3 | 55.3
89 | GCAGGGCGAAAGCACGGC ((.(.((....)).).)) | -33.9 | 65
90 | GCAGGGCGAAAGCCAAGC ((..(((....)))..)) | -17.2 | 53.4
91 | GCAGGGCGAAAGCCTGC (((.(((....)))))) | -20.3 | 68
